# Myeloid diff MLP – induction of myeloid progenitor differentiation, primary screen, cell-based, flow cytometry, MLPCN library; ER-HoxA9 myeloid progenitors, lysozyme-GFP differentiation; calls only at 10 µM; 1% of 360,000 active;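 active = normalized GFP-positive differentiation at or above the plate's own cutoff, the solvent-only control mean plus 3 SD; inconclusive = no clear call, values can overlap the other calls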;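 note: cells exposed to compound for four days before flow analysis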
# PP1 inh – PP1-alpha phosphatase inhibitors, primary screen, counter-screen for PP5 inhibitor project, biochemical, fluorescence, OMFP substrate, single point; Serine/threonine-protein phosphatase PP1-alpha catalytic subunit (Homo sapiens), P62136; purified PP1alpha; inhibition, % at 6.7 µM; 0.9% of 320,000 active; AID 2235, 2010;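 active = inhibition above the mean inhibition of all tested compounds plus 3 SD, computed separately for each screening campaign, cut at about 15% in these data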
# Target sequence (P62136 whole entry, looked up): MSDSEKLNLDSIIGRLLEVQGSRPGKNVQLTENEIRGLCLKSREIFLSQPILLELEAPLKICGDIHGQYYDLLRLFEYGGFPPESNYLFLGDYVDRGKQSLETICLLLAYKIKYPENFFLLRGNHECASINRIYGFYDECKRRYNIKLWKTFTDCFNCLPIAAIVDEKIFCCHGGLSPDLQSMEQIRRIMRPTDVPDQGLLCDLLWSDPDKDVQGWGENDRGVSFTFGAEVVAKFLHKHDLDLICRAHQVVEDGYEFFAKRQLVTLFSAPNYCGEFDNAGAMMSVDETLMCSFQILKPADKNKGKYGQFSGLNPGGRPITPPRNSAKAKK
# CTSL1 counter – Fasciola hepatica cathepsin L1 inhibitors, primary screen, counter-screen for PFM18AAP inhibitor project, biochemical, QFRET, fluorogenic peptide substrate. AID 1906, 2009. recombinant F. hepatica cathepsin L1, Z-Leu-Arg-MCA fluorescence. inhibition, % at 5.96 µM. 0.49% of 300,000 active;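 active = inhibition above the mean of all tested compounds plus 3 SD, set per screening campaign, cut at about 17% in these data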;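 note: 0% = plate median of test compound wells and 100% = 1 µM Z-Phe-Ala-diazomethylketone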
# NadD inh – inhibitors of S. aureus NadD, primary screen, biochemical, colorimetric, uHTS | purified NadD enzyme, colorimetric absorbance read-out | inhibition, % at 20 µM | 0.78% of 360,000 active; in the data active = inhibition above about 26%
# HCV core dimer – inhibitors of HCV core protein dimerization, primary screen, biochemical, TR-FRET, high-throughput. TR-FRET GST/Flag-core106 dimerization, 1536-well. inhibition, % at 5 µM. 0.33% of 300,000 active. AID 1899, 2009;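 active = inhibition above the mean of all tested compounds plus 3 SD, set per screening campaign, cut at about 45% in these data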
#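 Assay system: Tagged HCV core106 pair (GST and Flag) | Buffer or medium: KF-containing HEPES buffer, pH 7.45, DTT, CHAPS, BSA | Also added: Eu donor and XL665 acceptor anti-tag antibodies | Dosing: One concentration, 5 µM, in 0.5% DMSO | Timing: 4 h at 22.5 °C | Technique: TR-FRET 671 and 617 nm emission | Repeats: Singlicate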
# PP5 inh – PP5 phosphatase inhibitors, primary screen, biochemical, fluorescence; purified PP5c, OMFP substrate fluorescence; 0.18% of 320,000 active; Serine/threonine-protein phosphatase 5 (Homo sapiens), P53041; inhibition, % at 6.7 µM;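 active = inhibition above the campaign's mean inhibition across all tested compounds plus 3 SD, cut at about 9.5% in these data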;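 note: 0% = DMSO only and 100% = 100 µM cantharidin control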
# Myeloid diff – inducers of myeloid progenitor differentiation, confirmation, cell-based, GFP/Mac1 flow cytometry, cherry pick 01; shares compounds with Myeloid diff MLP; ER-HoxA9 myeloid progenitors, GFP/Mac1 double-positive flow; calls only; 2% of 2,300 active; AID 651706, 2012;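 active = share of green or green-and-red cells above 9 and 9% in run 1 or 4 and 3% in run 2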
# GFP autofluor – flagged as fluorescent in myeloid differentiation counter-screen | shares compounds with Myeloid diff MLP | AID 651707 | 7.4% of 2,300 active | fluorescence response, % (concentration not given with the values) | ER-HoxA9 myeloid progenitors, no estrogen, GFP autofluorescence flow cytometry; vehicle wells 0%, positive control 100%;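 active = over 5% cells positive for green fluorescent reporter, or over 2% positive for both it and APC stain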;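 note: range taken on the double positive population between DMSO and positive control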
# * hit, by the source's call; i = inactive; u = inconclusive; x = not tested or not shown; + = active, no number. Shown are actives, neighbours in structure and some others; about 3.1% of the full set was active somewhere.
SMILES,Myeloid diff MLP,PP1 inh,CTSL1 counter,NadD inh,HCV core dimer,PP5 inh,Myeloid diff,GFP autofluor
CC(C)(C)NC(=O)CCN(/N=C/c1ccc([N+](=O)[O-])o1)C1=NS(=O)(=O)c2ccccc21,+,-2,6,5,11,-2,i,1
O=C(NCc1ccco1)c1ccc2c(=O)n(-c3ccccc3)c(=O)n(Cc3cccc(F)c3)c2c1,+,-4,4,7,3,0,i,0
O=C(CCCc1c[nH]c2ccccc12)NCc1ccccc1F,i,-1,0,-3,2,-1,x,x
CN(CC(=O)Nc1cc([N+](=O)[O-])ccc1Cl)Cc1ccc(Br)cc1,i,3,0,2,-7,1,i,0
O=C(CN1C(=O)COc2ccc(Cl)cc21)NCC1CCCO1 (stereo not drawn),i,0,0,5,-16,0,x,x
COc1cc(CNc2ccc3[nH]c(=O)[nH]c3c2)ccc1OCc1ccc(Cl)cc1,i,2,0,-3,-17,6,i,0
CC(C)=CCC/C(C)=C/CNC(=O)C[C@H]1C[C@H](C(=O)N2CCCCC2)[C@@]2(C)c3[nH]c4ccc(Cl)cc4c3CCN2C1=O,+,x,x,-3,x,x,i,0
Cc1ccc(Cl)cc1N(CC(=O)NCc1ccccc1)S(C)(=O)=O,i,0,-4,-5,3,0,x,x
O=S(=O)(Nc1nc2ccccc2nc1NCCO)c1cccc(Cl)c1,i,2,2,3,-8,4,i,0
CCOC(=O)c1c(C)[nH]c(C)c1S(=O)(=O)NCC1CCN(Cc2ccccc2OC)CC1,i,-9,-1,-5,1,-2,x,x
Nc1cc(Cl)ccc1C(=O)OCC(=O)NC1CCCCCCC1,i,-1,x,-6,x,0,x,x
COc1ccccc1Nc1ncnc2ccccc12,i,-2,4,6,-3,2,i,0
COc1cc(C(=O)COC(=O)c2ccc([N+](=O)[O-])o2)cc(OC)c1OC,i,x,x,-2,x,x,x,x
CCC(OC(=O)c1cccs1)C(=O)NCc1ccco1 (stereo not drawn),i,-5,-6,3,0,1,x,x
O=C(NC(=S)Nc1cccc(NC(=S)NC(=O)c2ccccc2)c1)c1ccccc1,+,x,x,9,x,x,i,1
O=C(CC1c2cc(F)ccc2C=C(c2ccsc2)N1c1ccc(C#CCCO)cc1)c1ccco1 (stereo not drawn),i,x,x,27,x,x,i,0
O=C(Nc1ccccc1F)c1csc(COCCO)n1,i,x,x,1,x,x,x,x
O=C(O)C1CC=C(Cl)CC1C(=O)NC1CCCCC1 (stereo not drawn),i,0,0,-5,1,-1,x,x
CC[C@@]1(C(=O)OC)N[C@H](CN(C)S(=O)(=O)c2ccc(-c3ccccc3)cc2)[C@@H]2C(=O)N(C)C(=O)[C@@H]21,i,x,x,0,x,x,i,0
Cc1nc2c(C(=O)NCc3ccco3)cnn2c(C)c1Cc1ccc(F)cc1Cl,i,4,0,6,8,6,x,x
Cc1noc(C)c1CSCC(=O)Nc1cc(C(F)(F)F)ccc1N1CCOCC1,i,-5,x,-12,x,2,x,x
N#CCC1(O)C(=O)N(Cc2ccccc2)c2ccccc21 (stereo not drawn),i,x,x,0,x,x,x,x
COc1ccc(C(=O)NCCCN2CCCC2=O)cc1S(=O)(=O)N1CCOCC1,i,x,x,-1,x,x,x,x
COc1ccccc1Nc1nc2c(s1)CCC2,i,-1,-1,5,17,-1,i,0
Cc1cccc2nc(-c3ccco3)c(Nc3ccccc3)n12,i,3,1,0,1,-2,x,x
SMILES,Myeloid diff MLP,PP1 inh,CTSL1 counter,NadD inh,HCV core dimer,PP5 inh,Myeloid diff,GFP autofluor
COC(=O)C1=C(C)N(Cc2ccccc2)C(=NCc2cc(OC)c(OC)c(OC)c2)N[C@H]1CCc1ccccc1,+,x,x,5,x,x,i,0
C[C@@H]1CC[C@H](Cc2ccc(-n3cccc3)cc2)N1C(=O)OC(C)(C)C,i,x,x,5,x,x,x,x
Nc1c(S(=O)(=O)c2cccs2)c2nc3ccccc3nc2n1CCc1ccccc1,x,4,-1,x,5,4,x,x
COc1ccc(Nc2nnc(SCc3cn4c(C)cccc4n3)s2)cc1,+,2,-3,0,5,-2,i,0
O=C(N[C@@H](Cc1ccccc1)C(=O)N[C@@H](Cc1ccccc1)C(=O)O)OCc1ccccc1,i,-2,-3,-4,4,1,x,x
CN(C)C(=O)COc1ccc(S(=O)(=O)c2ccc(OCC(=O)N(C)C)cc2)cc1,i,1,-1,-6,-2,0,x,x
O=C(C1=C(O)C(=O)N(CCCN2CCOCC2)C1c1ccccn1)c1cc2ccccc2o1 (stereo not drawn),i,-4,3,7,4,1,i,1
CC(Oc1ccccc1)C(=O)NNC(=O)c1ccccn1 (stereo not drawn),i,-2,-5,-4,-2,3,x,x
COC(=O)c1ccc2c(c1)NC1=C(C(=O)CC(C)(C)C1)C(c1ccncc1)N2 (stereo not drawn),+,0,4,-5,-7,-1,i,0
CC(C)(C)c1ccccc1NC(=O)c1cc(-c2ccncc2)nc2ccccc12,i,x,x,9,x,x,i,0
COc1ccc(NC(=O)NCCCN2CCCC2=O)cc1,i,-3,6,-3,-4,0,x,x
COC(=O)C1CCCN1C(=O)c1cccs1 (stereo not drawn),+,-2,-7,1,-2,2,i,0
COc1ccc(CC(N)c2csc(NC(=O)c3cc(C(C)(C)C)nn3Cc3ccccc3)n2)cc1 (stereo not drawn),+,x,x,21,x,x,i,0
CCN(CC(=O)Nc1c(F)cccc1F)C(=O)CC1CCCC1,i,3,9,0,-4,-2,x,x
CN1CCN(C(=O)C2CCC(CNS(=O)(=O)c3cccc4cccnc34)CC2)CC1 (stereo not drawn),i,2,3,-1,-4,0,x,x

# From PubChem BioAssay
